From ChEMBL document CHEMBL4138314, “Synthesis and Evaluation of N-Phenyl-3-sulfamoyl-benzamide Derivatives as Capsid Assembly Modulators Inhibiting Hepatitis B Virus (HBV)” (J Med Chem, 2018)

Test system: HBV genotype D
Assay: Antiviral activity against HBV genotype D infected in chimeric mouse with humanized liver assessed as log reduction in viral DNA level in serum at 0.03 mg/kg, po qd for 28 days by RT-PCR method
Format: functional, hepatitis B virus genotype D
How it was run: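 HBV genotype D-infected chimeric mice with humanized liver (human hepatocyte replacement index ≥70%, judged by serum human albumin). Dosing was once daily for 28 days: test article 200 mg/kg s.c., entecavir 0.03 mg/kg oral as positive control, and oral saline as negative control. The read-out was serum HBV DNA (copies/mL), given as mean log change from baseline at day 29.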

C=C1[C@H](CO)[C@@H](O)C[C@@H]1n1cnc2c(=O)[nH]c(N)nc21.O [ENTECAVIR]
log(activity): 3.03
